Measurements from publication PMC2814311 (Journal of biological inorganic chemistry : JBIC : a …, 2009).

Assays:
[1] = tested on: MCF10dcis.com (DCIS) cells; assay: Copper accumulation in breast cancer cells measured by ICP-OES; assay type: cell-based, human; conditions: for difference in ability to accumulate cellular copper versus inactive analogs: 10 μM CuCl2 mixtures, 1 h (8-OHQ vs 2, 3) or 8 hrs (CQ vs 5, 6); for increase of intracellular copper level: compound-copper mixture
[2] = Parallel artificial membrane permeability assay; assay type: in vitro ADME; conditions: PAMPA
Method in brief: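 Test compound was supplied as a 10 mM DMSO stock and diluted 200-fold in pH 7.4 buffer. It was placed in the donor wells under an artificial lipid membrane filter plate holding pH 7.4 acceptor sink buffer. Plates were incubated 0.5 h at room temperature, with each well magnetically stirred. Donor and acceptor concentrations were measured by UV plate spectrometry in an automated workflow.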

[3] = Cu-ligand binding by UV-vis titration; assay type: physicochemical; conditions: UV-vis titration with CuCl2 in methanol; 0.1 mM compound
[4] = Caco-2 permeability assay; assay type: in vitro ADME; conditions: human; for efflux ratio at 2 h, 50 μmol/L: Caco-2, pH 7.4; for Papp at 2 h, 50 μmol/L: 2 hrs at 37°C
Method in brief: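 Caco-2 cells were grown in MEM with 20% FBS at 37 °C and 5% CO2. They were seeded on transwell inserts at 0.165×10^5 cells/insert and cultured 21 days in 10% FBS MEM, with monolayer integrity checked by TEER. Monolayers were washed in HBSS/HEPES (10 mM, pH 7.4). Test compound (50 μmol/L) was added apically or basolaterally and incubated 2 h at 37 °C. The receiver side was quantified by UPLC/MS. Papp = dQ/dt×1/AC0, and efflux ratio = B→A/A→B.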

[5] = tested on: breast cancer DCIS cells; assay: Cell proliferation assay; assay type: cell-based, human; conditions: for toxicity of compound alone: DCIS cells, compound without copper, 24 h, MTT
Method in brief: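 DCIS human breast cancer cells were kept in DMEM/F12 with 5% horse serum, bicarbonate, 10 mM HEPES and antibiotics at 37 °C, 5% CO2. They were grown to 70–80% confluency, then given test compound alone or premixed with CuCl2 at various concentrations for 24 h at 37 °C. Medium was removed before the MTT read-out. Viability is expressed as percent of DMSO-treated cells (mean±SD, n=4).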

[6] = Caco-2, pH 7.4, CaCo2 Papp A/B, apical to basolateral
[7] = Caco-2, pH 7.4, Caco2 Papp B/A, basolateral to apical

Papp at 0.5 hr, 50 µM [2] [×10⁻⁶ cm/s]	formation of copper complex [3]	efflux ratio at 2 h, 50 μmol/L [4]	Papp at 2 h, 50 μmol/L [4, 6] [×10⁻⁶ cm/s]	Papp at 2 h, 50 μmol/L [4, 7] [×10⁻⁶ cm/s]	SMILES	difference in ability to accumulate cellular copper versus inactive analogs [1]	increase of intracellular copper level [1]	toxicity of compound alone [5]	toxicity of compound alone ([5]; listed as 8-OHQ)	toxicity of compound alone ([5]; listed as CQ)	anti-proliferative effect of synthesized copper complex ([5]; unpublished work of the authors)
68.2 ± 10.9	could not form complexes with copper	0.6	48.3 ± 2.6	29.9 ± 0.7	COc1cccc2cccnc12 [Compound 2, 8-methoxyquinoline]		did not change the accumulation of intracellular copper				
33.4 ± 3.1	bind to copper and form complexes	0.7	47.3 ± 6.1	31.5 ± 2.2	Oc1c(I)cc(Cl)c2cccnc12 [Compound 4, 5-chloro-7-iodo-8-hydroxyquinoline, reference compound]	40–50 fold		some toxicity		much less or no toxicity	
77.9 ± 5.4	could not form complexes with copper	0.6	21.5 ± 3.1	12.5 ± 1.6	COc1c(I)cc(Cl)c2cccnc12 [Compound 5, 5-chloro-7-iodo-8-methoxyquinoline]		did not change the accumulation of intracellular copper				
30.8 ± 4.9	could not form complexes with copper	0.7	60.4 ± 2.4	41.3 ± 2.7	COc1ccc(Cl)c2cccnc12 [Compound 6, 5-chloro-8-methoxyquinoline]		did not change the accumulation of intracellular copper				

Further lines, the compound ahead of its results:

SMILES	Papp at 0.5 hr, 50 µM [2] [×10⁻⁶ cm/s]	formation of copper complex [3]	efflux ratio at 2 h, 50 μmol/L [4]	Papp at 2 h, 50 μmol/L [4, 6] [×10⁻⁶ cm/s]	Papp at 2 h, 50 μmol/L [4, 7] [×10⁻⁶ cm/s]	difference in ability to accumulate cellular copper versus inactive analogs [1]	increase of intracellular copper level [1]	toxicity of compound alone [5]	toxicity of compound alone ([5]; listed as 8-OHQ)	toxicity of compound alone ([5]; listed as CQ)	anti-proliferative effect of synthesized copper complex ([5]; unpublished work of the authors)
Oc1cccc2cccnc12 [Compound 1, 8-hydroxyquinoline, reference compound]	21.3 ± 1.6	bind to copper and form complexes	0.8	38 ± 14.8	29 ± 1.1	at least 100 fold	135 fold	some toxicity	much less or no toxicity		
CCOc1cccc2cccnc12 [Compound 3, 8-ethoxyquinoline]	72.6 ± 24.8	could not form complexes with copper	0.5	20.7 ± 14.6	9.4 ± 2.5		did not change the accumulation of intracellular copper				
[Cu+2].[O-]c1cccc2cccnc12.[O-]c1cccc2cccnc12 [Cu [8-OHQ]2]											comparable to their copper mixtures
